{"data": "Experimental data collected from several papers", "Tmem97": "Sigma intracellular receptor 2 (Tmem97, Rattus norvegicus, UniProt Q5U3Y7)", "DHFR": "Dihydrofolate reductase (DHFR, Homo sapiens, UniProt P00374)", "note": "Protocols differ between the studies behind these lines."}
{"Structure (SMILES)": "COc1ccc2[nH]c3c(c2c1)[C@H]1C[C@@H]([C@H]3C)N(Cc2ccccc2)C[C@]1(C)O", "target": "Tmem97", "effect on": "ligand displacement", "technique": "radioligand", "concentration": "1 µM", "quantity": "inhibition", "result": "0%"}
{"Structure (SMILES)": "Cc1ccc(CNC(=S)NN=Cc2ccc(N3CCCCC3)cc2)cc1", "target": "DHFR", "effect on": "enzyme activity", "action": "inhibitor", "concentration": "500 µM", "quantity": "inhibition", "result": "81.4%"}
{"Structure (SMILES)": "CNc1ncc2c(/C=C/C(=O)N3CCC(OC)CC3)nn(Cc3cccc(C(F)(F)F)c3)c2n1", "target": "Activin receptor type-2B (ACVR2B, Homo sapiens, UniProt Q13705)", "effect on": "enzyme activity", "action": "inhibitor", "technique": "radiometric", "concentration": "1 µM", "quantity": "remaining activity", "result": "119%"}
{"Structure (SMILES)": "S=C(NN=Cc1ccc(N2CCCCC2)cc1)Nc1c(Cl)cccc1Cl", "target": "DHFR", "effect on": "enzyme activity", "action": "inhibitor", "concentration": "500 µM", "quantity": "inhibition", "result": "83.2%"}
{"Structure (SMILES)": "Cc1cc([C@@H](C)Nc2ccccc2C(=O)O)c2nc(N3CCC(F)(F)CC3)c(C#N)c(=O)n2c1", "target": "Casein kinase I isoform delta (CSNK1D, Homo sapiens, UniProt P48730)", "effect on": "binding", "technique": "competition with immobilised ligand", "concentration": "10 µM", "quantity": "remaining binding", "result": "100%"}
{"Structure (SMILES)": "S=C(NN=Cc1ccc(N2CCCCC2)cc1)Nc1ccccc1", "target": "DHFR", "effect on": "enzyme activity", "action": "inhibitor", "concentration": "500 µM", "quantity": "inhibition", "result": "90.1%"}
{"Structure (SMILES)": "C=CC(=O)N1CCC(COCC(=O)N2CCN(c3nc(-c4cnc(N)nc4C(F)F)nc(N4CCOC[C@@H]4C)n3)CC2)CC1", "target": "BMP-2-inducible protein kinase (BMP2K, Homo sapiens, UniProt Q9NSY1)", "effect on": "binding", "technique": "competition with immobilised ligand", "concentration": "1 µM", "quantity": "remaining binding", "result": "90%"}
{"Structure (SMILES)": "CC(C)OC(=O)CNc1cccc(CN(Cc2ccc(-n3cccn3)cc2)S(=O)(=O)c2cccnc2)n1", "target": "Rho-associated protein kinase 2 (ROCK2, Homo sapiens, UniProt O75116)", "effect on": "enzyme activity", "action": "inhibitor", "concentration": "10 µM", "quantity": "inhibition", "result": "≥ 50%"}
{"Structure (SMILES)": "S=C(NCc1ccccc1)NN=Cc1ccc(N2CCCCC2)cc1", "target": "DHFR", "effect on": "enzyme activity", "action": "inhibitor", "concentration": "500 µM", "quantity": "inhibition", "result": "82.8%"}
{"Structure (SMILES)": "COc1cc(-c2cncc3c2CN(C)Cc2cc(N4CCNCC4)ccc2-3)cc(OC)c1OC", "target": "Serine/threonine-protein kinase MRCK gamma (CDC42BPG, Homo sapiens, UniProt Q6DT37)", "effect on": "enzyme activity", "action": "inhibitor", "concentration": "1 µM", "quantity": "remaining activity", "result": "102%"}
{"Structure (SMILES)": "COc1cc([C@@H]2c3cc4c(cc3[C@@H](O[C@@H]3O[C@@H]5CO[C@@H](C)O[C@H]5[C@H](O)[C@H]3O)[C@H]3COC(=O)[C@H]23)OCO4)cc(OC)c1O", "target": "DNA topoisomerase 2-alpha (TOP2A, Homo sapiens, UniProt P11388)", "effect on": "enzyme activity", "action": "inhibitor", "concentration": "31.5 µM", "quantity": "inhibition", "result": "0%"}
{"Structure (SMILES)": "C[C@H]1C(=O)/C(=C/c2ccccc2)[C@H]2C[C@@H]1N(Cc1ccccc1)C[C@@]2(C)O", "target": "Tmem97", "effect on": "ligand displacement", "technique": "radioligand", "concentration": "1 µM", "quantity": "inhibition", "result": "0%"}
